# According to ChEMBL document CHEMBL1949536, “Gliotoxin analogues from a marine-derived fungus, Penicillium sp., and their cytotoxic and histone methyltransferase inhibitory activities” (J Nat Prod, 2012):
# pIC50: −log10 of the molar value. Active and inactive are the calls of the source. The calls are words filed in the database; no cut-off is given here.
# How the values were obtained:
# P388 = assay: Cytotoxicity against mouse P388 cells after 96 hrs by MTT assay; format: functional, cell-based; settings: P388, 96 h
# In short: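 P388 cells grown in RPMI-1640 with 10% FBS, kanamycin and 2-hydroxyethyl disulfide at 37 °C, 5% CO2; seeded at 1 × 10⁴ cells/mL, test solution in RPMI-1640 added, 96 h incubation. MTT (1 mg/mL) added for 3 h, cells dissolved in DMSO after centrifugation; IC₅₀ determined.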
# [1] = target: T1, Histone-lysine N-methyltransferase EHMT2 (Homo sapiens, UniProt Q96KQ7); assay: Inhibition of HMT-G9a using S-adenosylmethionine and biotinylated H3 peptide after 1 hr
# T1 sequence (Q96KQ7 whole entry): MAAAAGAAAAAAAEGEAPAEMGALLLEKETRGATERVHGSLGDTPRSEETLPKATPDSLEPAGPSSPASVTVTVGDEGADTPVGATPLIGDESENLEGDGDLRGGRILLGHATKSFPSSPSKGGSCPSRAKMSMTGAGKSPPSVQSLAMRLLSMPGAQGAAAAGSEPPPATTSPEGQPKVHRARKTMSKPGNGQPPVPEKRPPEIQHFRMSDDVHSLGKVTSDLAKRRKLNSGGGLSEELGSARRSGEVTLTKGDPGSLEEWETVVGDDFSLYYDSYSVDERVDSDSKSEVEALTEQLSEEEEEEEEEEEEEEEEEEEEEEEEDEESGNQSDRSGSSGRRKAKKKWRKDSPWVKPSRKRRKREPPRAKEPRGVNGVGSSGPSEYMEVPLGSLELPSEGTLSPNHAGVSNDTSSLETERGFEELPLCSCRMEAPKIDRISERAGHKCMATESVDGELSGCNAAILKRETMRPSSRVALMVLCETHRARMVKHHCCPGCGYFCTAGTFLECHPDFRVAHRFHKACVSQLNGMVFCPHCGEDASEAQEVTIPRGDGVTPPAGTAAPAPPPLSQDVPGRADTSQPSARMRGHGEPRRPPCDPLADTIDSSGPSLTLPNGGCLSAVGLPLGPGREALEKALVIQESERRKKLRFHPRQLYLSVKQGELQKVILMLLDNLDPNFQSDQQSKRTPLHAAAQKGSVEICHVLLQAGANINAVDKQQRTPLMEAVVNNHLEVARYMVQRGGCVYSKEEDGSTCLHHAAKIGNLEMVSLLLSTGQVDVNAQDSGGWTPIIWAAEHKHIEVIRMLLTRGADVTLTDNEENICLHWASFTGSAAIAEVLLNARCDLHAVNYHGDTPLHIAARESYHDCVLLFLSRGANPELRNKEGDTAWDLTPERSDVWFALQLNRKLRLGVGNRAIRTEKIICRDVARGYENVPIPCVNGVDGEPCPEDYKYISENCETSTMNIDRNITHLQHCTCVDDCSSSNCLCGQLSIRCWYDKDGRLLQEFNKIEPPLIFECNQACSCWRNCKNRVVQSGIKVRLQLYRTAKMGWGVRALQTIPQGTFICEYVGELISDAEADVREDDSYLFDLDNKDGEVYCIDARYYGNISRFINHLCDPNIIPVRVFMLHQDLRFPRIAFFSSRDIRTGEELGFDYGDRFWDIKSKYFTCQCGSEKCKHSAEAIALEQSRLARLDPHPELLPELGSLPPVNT
# In short: (§1)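 GST-G9a (200 ng) or His-Set7/9 (931 ng) with BSA preincubated with compound (DMSO) in Tris-HCl pH 8.5 buffer with MgCl₂, KCl, 2-mercaptoethanol, sucrose, 1 h rt; then SAM (50 ng) and biotinylated H3 peptide (50 ng), 37 °C 2 h, boiled. Captured on streptavidin plate; G9a: anti-methylated-lysine antibody, Set7/9: anti-dimethyl-H3K4 antibody; HRP secondary, TMB, A650.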
# [2] = target: T2, Histone-lysine N-methyltransferase SETD7 (Homo sapiens) (UniProt Q8WTS6); assay: Inhibition of HMT-set7/9 using S-adenosylmethionine and biotinylated H3 peptide at 100 uM after 1 hr; in short: as §1
# T2 sequence (whole entry): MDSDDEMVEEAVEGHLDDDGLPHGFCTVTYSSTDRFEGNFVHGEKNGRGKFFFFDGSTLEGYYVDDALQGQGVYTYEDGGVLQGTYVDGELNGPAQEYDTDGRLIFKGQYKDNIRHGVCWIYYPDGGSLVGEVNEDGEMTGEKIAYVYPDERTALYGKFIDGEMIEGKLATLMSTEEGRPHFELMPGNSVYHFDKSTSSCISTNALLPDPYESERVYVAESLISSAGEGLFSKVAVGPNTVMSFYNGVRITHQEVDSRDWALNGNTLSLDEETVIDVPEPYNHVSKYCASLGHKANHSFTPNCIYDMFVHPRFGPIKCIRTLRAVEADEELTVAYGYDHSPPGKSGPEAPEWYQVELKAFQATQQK
SMILES,pIC50 (P388),pIC50 [1],inhibition [2]
CN1C(=O)[C@]23CC4=CC=C[C@H](O)[C@H]4N2C(=O)[C@@]1(CO)SSSS3 [GLIOTOXIN G],7.70,5.68,inactive
CN1C(=O)[C@]23Cc4cccc(O)c4N2C(=O)[C@@]1(CO)SS3,7.25,5.59,inactive
CN1C(=O)[C@]23CC4=CC=C[C@H](O)[C@H]4N2C(=O)[C@@]1(CO)SS3 [GLIOTOXIN],7.62,5.19,inactive
CS[C@]1(CO)C(=O)N2c3c(O)cccc3C[C@@]2(SC)C(=O)N1C [DEHYDROBIS(METHYLTHIO)GLIOTOXIN],6.96,4.24,inactive
C=C1C(=O)N2[C@H]3C(=CC=C[C@@H]3O)C[C@@]2(SC)C(=O)N1C,5.47,< 4.00,inactive
CS[C@]1(CO)C(=O)N2[C@H]3C(=CC=C[C@@H]3O)C[C@@]2(SC)C(=O)N1C [BIS(DETHIO)BIS(METHYLTHIO)GLIOTOXIN],6.96,< 4.00,inactive
CN1C(=O)[C@]23Cc4ccccc4N2C(=O)[C@@]1(CO)SS3,7.24,4.26,inactive
